Source: publication PMC3217223 (Bioorganic & Medicinal Chemistry, 2009)
Structures can show the parent of a compound that is named as a salt.

How the values were obtained:
Punta Toro virus = assay type: cell-based; conditions: microscopy and MTS assay
influenza virus A/H3N2 = assay type: cell-based, influenza virus A/Hong Kong/7/87 (H3N2); conditions: influenza virus A/H3N2 (A/Hong Kong/7/87); microscopy and MTS assay
Reovirus-1 = assay type: cell-based; conditions: microscopy and MTS assay
Coxsackievirus B4 = assay type: cell-based; conditions: microscopy and MTS assay
parainfluenza-3 virus = assay type: cell-based; conditions: microscopy and MTS assay
[1] = test system: herpes simplex virus type 1; assay type: cell-based; conditions: microscopy and MTS assay
[2] = test system: vesicular stomatitis virus; assay type: cell-based
[3] = test system: respiratory syncytial virus; assay type: cell-based; conditions: microscopy and MTS assay
influenza virus B = assay type: cell-based, influenza virus B/Hong Kong/5/72; conditions: influenza virus B (B/Hong Kong/5/72); microscopy and MTS assay
influenza virus A/H1N1 = assay type: cell-based, influenza virus A/Puerto Rico/8/34 (H1N1); conditions: influenza virus A/H1N1 (A/Puerto Rico/8/34); microscopy and MTS assay
vaccinia virus = assay type: cell-based
[4] = test system: bloodstream form T. brucei (strain 427); experiment: T. brucei culturing and drug test; assay type: cell-based, Trypanosoma brucei; conditions: at concentrations up to 5 mg mL^−1
Outline: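 Parasites were kept at 37 °C in modified Iscove's medium (pH 7.4) and grown for 48 h with a range of test compound concentrations. Cell density at each concentration was counted by hemocytometer and expressed as percent of untreated control growth. Concentrations giving 50% and 90% growth inhibition (IC₅₀, IC₉₀) were determined. Run in triplicate.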

NMDA receptors = assay type: cell-based; conditions: cerebellar granule neurons, glutamate or NMDA 100 μM + glycine 10 μM
[5] = test system: herpes simplex virus type 2; assay type: cell-based; conditions: microscopy and MTS assay
feline coronavirus = assay type: cell-based; conditions: microscopy and MTS assay
sindbis virus = assay type: cell-based; conditions: microscopy and MTS assay

Q: Which Antiviral activity (Punta Toro virus) does the source give for NC12CC3CC(CC(C3)O1)C2 [Compound 7, (2-Oxaadamant-1-yl)amine hydrochloride] here?
A: None of the tested compounds displayed activity

Q: And the Antiviral activity (influenza virus A/H3N2)?
A: none of the compounds was found to be active

Q: What about the Antiviral activity (Reovirus-1) of the same compound?
A: None of the tested compounds displayed activity

Q: What about the Antiviral activity (Coxsackievirus B4) of the same compound?
A: None of the tested compounds displayed activity

Q: What about the Antiviral activity (parainfluenza-3 virus) of the same compound?
A: None of the tested compounds displayed activity

Q: And the Antiviral activity [1]?
A: None of the tested compounds displayed activity

Q: What about the Antiviral activity [2] of the same compound?
A: None of the tested compounds displayed activity

Q: And the Antiviral activity [3]?
A: None of the tested compounds displayed activity

Q: And the Antiviral activity (influenza virus B)?
A: none of the compounds was found to be active

Q: What about the Antiviral activity (influenza virus A/H1N1) of the same compound?
A: none of the compounds was found to be active

Q: And the Antiviral activity (vaccinia virus)?
A: None of the tested compounds displayed activity

Q: What about the “Trypanocidal activity (in words)” value [4] of the same compound?
A: no activity

Q: And the “NMDA receptor antagonism (in words)” value (NMDA receptors)?
A: inactive

Q: And the Antiviral activity [5]?
A: None of the tested compounds displayed activity

Q: What about the Antiviral activity (feline coronavirus) of the same compound?
A: None of the tested compounds displayed activity

Q: What about the Antiviral activity (sindbis virus) of the same compound?
A: None of the tested compounds displayed activity
